Assay results reported in paper PMC6370461 (ACS chemical biology, 2018).

Assays:
Human DJ-1 [1] = target: T1, Human DJ-1 (Homo sapiens, UniProt Q99497); assay: Binding affinity and thermodynamics by ITC
T1 sequence (Q99497 1-189): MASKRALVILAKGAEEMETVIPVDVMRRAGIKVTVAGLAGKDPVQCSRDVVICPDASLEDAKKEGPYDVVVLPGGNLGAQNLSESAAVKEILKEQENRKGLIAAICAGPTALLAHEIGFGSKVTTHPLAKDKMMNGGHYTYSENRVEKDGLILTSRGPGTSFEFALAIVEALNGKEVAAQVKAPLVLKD
In short: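 Recombinant human DJ-1 (E. coli-expressed) dialysed into PBS to remove DTT; compounds in the same PBS with 5% DMSO. Titrations at 25 °C with protein in the cell and compound in the syringe: DJ-1 20 μM against compound 200 μM (muteins: protein 100 μM, compound 1 mM). Isotherms fitted to a one-site binding model.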

DJ-1 in HEK293 cells = assay: Glyoxalase/deglycase activity in cells: CML-modified proteins by western blot; type: cell-based, human; conditions: glyoxal 2 mM
In short: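 HEK293 cells (2×10^5 per 6 cm dish) were cultured 3 days in DMEM with 10% FBS, then starved 20 h in 1% FBS. Treatment was 3 h in DMEM with 1% FBS, 0.2% DMSO and compound, with or without glyoxal (2 mM). Lysates underwent SDS-PAGE, nitrocellulose transfer and immunoblotting for carboxymethyl lysine, DJ-1 and β-actin, detected with HRP secondaries.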

Human DJ-1 [2] = target: T1, Human DJ-1; assay: Thermal stability of DJ-1 by DSF; type: binding; conditions: DJ-1 10 μM, compound 50 μM
In short: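 Tag-free DJ-1 (10 μM) with compound (50 μM) in PBS, 0.01% Tween 20 and 2.5% DMSO, with SYPRO Orange dye (excitation 470 nm, emission 570 nm). Samples were heated from 30 to 85 °C at 2 °C/min. TM was taken from the inflection point of the derivative unfolding curve and compared with unbound protein.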

DJ-1 in HeLa cells [3] = target: T2, DJ-1 in HeLa cells (Homo sapiens, UniProt Q99497); assay: CML-modified protein by western blot in HeLa cells; type: cell-based; conditions: highest concentration employed
T2 sequence (Q99497 1-189): T1 sequence (Q99497 1-189)
In short: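 HeLa cells (1.5×10^5 per well) were grown 24 h in DMEM with 10% FBS, starved 20 h in 0.5% FBS, then exposed 3 h to compound in 0.5% FBS with 0.2% DMSO. DJ-1 knockout HeLa cells were also used. RIPA lysates went to SDS-PAGE and nitrocellulose. The anti-CML blot was read by HRP chemiluminescence; DJ-1 and β-actin were detected by Cy5 fluorescence.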

DJ-1 in HeLa cells [4] = target: T2, DJ-1 in HeLa cells; assay: Cellular thermal shift assay; type: cell-based; conditions: thermal treatment at 63 °C
Human DJ-1 [5] = target: T1, Human DJ-1; assay: In vitro glyoxalase activity assay with phenylglyoxal as substrate; type: biochemical
In short: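 Recombinant DJ-1 0.5 μM with phenylglyoxal 2 μM in 100 mM potassium phosphate pH 7.0, 1% DMSO; compound 1.0 nM–30 μM. Initial velocities were taken from the loss of absorbance at 250 nm. Activity was expressed as the velocity ratio with versus without inhibitor, and sigmoidal fits gave the inhibition constant.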

Kd (Human DJ-1 [1]): 3.2 ± 0.1 µM
enthalpic efficiency (EE) (Human DJ-1 [1]): 1.1 kcal/mol
ΔH of binding (Human DJ-1 [1]; ITC, 25 °C): -11.6 ± 0.1 kcal/mol
−TΔS of binding (Human DJ-1 [1]; ITC, 25 °C): 4.1 kcal/mol
ΔTM, thermal stabilization with respect to the unbound protein (Human DJ-1 [2]): 1.8 °C
intensity of a protein modified with CML (DJ-1 in HeLa cells [3]): clearly increases
stabilization of the soluble form of DJ-1 in cells (DJ-1 in HeLa cells [4]): concentration-dependent stabilization
IC50 (Human DJ-1 [5]): 13 µM
Compound: O=C1Nc2ccccc2C1=O [compound 1, 1H-indole-2,3-dione]
intensity of bands of proteins modified with CML compared with DMSO control (DJ-1 in HEK293 cells): increased significantly
